SUMO1 PPI mod = alters human SUMO1 binding to SIM partners; P63165; SUMO1 binding to a labelled peptide, TR-FRET, 1 h; inhibition, % at 20 µM; hit rate 0.33% among 360,000; AID 602429; in the data active = inhibition above about 37%
Target sequence (P63165 whole entry, looked up): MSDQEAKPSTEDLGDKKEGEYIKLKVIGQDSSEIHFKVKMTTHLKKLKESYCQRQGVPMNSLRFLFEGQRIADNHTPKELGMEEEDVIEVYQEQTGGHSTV
DNMT1 inh = DNMT1 (human) enzyme inhibition; hit rate 0.83% among 360,000; inhibition (reported as % activation of signal), % at 10 µM; P26358; DNMT1 molecular beacon, Hinp1I cleavage, fluorescence; AID 588458; in the data active = inhibition above about 50%
LMPTP block = blocks human LMPTP phosphatase. P24666. recombinant LMPTP-A, OMFP fluorogenic substrate, fluorescence intensity. inhibition, % at 20 µM. hit rate 0.22% among 360,000. AID 651560;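 active = compounds that cut the enzyme signal by at least half of the control window in the single-dose screen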;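 note: plate controls were DMSO wells with enzyme plus substrate for no effect and substrate without enzyme for full effect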
Target sequence (P24666 whole entry, looked up): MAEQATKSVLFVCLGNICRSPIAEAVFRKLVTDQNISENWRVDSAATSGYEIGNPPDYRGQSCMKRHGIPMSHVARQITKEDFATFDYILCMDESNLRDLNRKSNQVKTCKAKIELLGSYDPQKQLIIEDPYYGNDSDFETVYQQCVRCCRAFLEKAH
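Test system: LMPTP-A phosphatase enzyme; input: 0.625 nM LMPTP-A final; reagent: OMFP substrate, 400 µM final; compound dosing: 20 µM single dose, 3% DMSO; incubation: 50 min dark incubation at room temperature; measured by: endpoint fluorescence intensity from OMFP dephosphorylation; measure: % inhibition relative to no-enzyme and uninhibited control wells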
Scp-1 inhibitor = Scp-1 (human) phosphatase inhibition | Q9GZU7 | Recombinant Scp1, phosphopeptide, malachite green phosphate absorbance | inhibition, % at 20 µM | hit rate 0.88% among 340,000 | AID 493091;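 active = inhibition above about 50% at 20 µM, limit read from the data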;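 note: plate controls were DMSO wells with enzyme for no effect and wells lacking enzyme for full effect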
Target sequence (Q9GZU7 76-261 limits assumed): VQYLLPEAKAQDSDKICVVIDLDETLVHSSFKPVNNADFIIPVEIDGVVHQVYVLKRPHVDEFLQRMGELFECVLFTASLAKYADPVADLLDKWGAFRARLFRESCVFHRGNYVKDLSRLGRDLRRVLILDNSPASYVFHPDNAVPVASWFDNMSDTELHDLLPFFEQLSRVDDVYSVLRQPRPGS
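Test system – truncated SCP-1 phosphatase (76-261aa) · Reagent – Phosphorylated 17-residue peptide substrate · Incubation – 45 min room-temperature reaction, 5 min colour, 30 min stabiliser · Detection – colorimetric phosphate reagent with accelerator and stabiliser, absorbance at 630 nm · Measure – % inhibition at 20 µM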
STEP inh = blocks human striatal-enriched tyrosine phosphatase | recombinant STEP, OMFP fluorogenic substrate, fluorescence | hit rate 0.25% among 360,000 | inhibition, % at 20 µM;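 active = inhibition at 20 µM, scaled per plate between control wells, above about 37%, limit read from the data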;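 note: 0% = DMSO with enzyme and substrate and 100% = substrate only without enzyme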
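System: STEP (striatal-enriched tyrosine phosphatase) enzyme, cell-free; medium: Bis-Tris pH 6.0 buffer with DTT, detergent; dosing: 20 µM, 1% DMSO; times: reaction 20 min, ambient temperature; detection: fluorescence, 480/540 nm; read-out basis: normalized % inhibition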
DNMT1 confirm = DNMT1 inhibition confirmation, single concentration; shares compounds with DNMT1 inh; DNMT1 molecular beacon HinP1I cleavage, fluorescence; inhibition, % at 10 µM; hit rate 8% among 2,300;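 active = average inhibition of at least 30% in the single-concentration confirmation test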
Beacon interf = beacon fluorescence artifact counter-screen | shares compounds with DNMT1 inh | DNMT1 molecular beacon spectral interference counterscreen, fluorescence 485/520 | activation (fluorescence interference), % at 10 µM | hit rate 1% among 2,300;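 active = activation of at least 30% at 10 µM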;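 note: DNMT1 catalytic domain with a HinP1I cleavage step and a FAM/dabcyl DNA beacon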
An asterisk follows results filed as active; . = no result shown. Most compounds without a hit are left out; they make up all but 1.7% or so of the library.

SMILES	SUMO1 PPI mod	DNMT1 inh	LMPTP block	Scp-1 inhibitor	STEP inh	DNMT1 confirm	Beacon interf
CC1(C(=O)NS(=O)(=O)Cc2cccc(Cl)c2)CCN1C(=O)c1ccc(C2CCCCC2)cc1 (stereo unspecified)	5.0	78.2*	-1.0	.	0.3	4.0	2.9
COc1ccc(CCC(=O)NC(C)C)cc1	0.2	0.3	-2.2	-5.3	-0.5	.	.
COc1ccc(NC(=S)Nc2ccc3nc(C)c(C)nc3c2)cc1	-5.6	-1.6	2.2	-2.2	-1.1	.	.
Oc1ccc(Br)cc1/C=N/n1c(-c2ccccc2)n[nH]c1=S	5.9	82.2*	-1.7	2.3	-0.8	5.2	2.6
COc1ccc(C(=O)NC(=S)NCc2cccnc2)cc1Cl	2.5	-1.0	2.0	-9.3	2.2	.	.
CCCn1c(N)c(N(CCOC)C(=O)CSc2ccccc2)c(=O)[nH]c1=O	0.0	4.3	-1.9	-7.9	2.3	.	.
COc1cc(CCNC(=O)c2cnn3ccccc23)cc(OC)c1OC	-0.3	79.8*	0.5	-12.9	0.6	1.4	-0.1
Cc1cc(NC(=O)c2cncc(Br)c2)ccc1NC(=O)c1cc2ccccc2o1	37.8	74.8*	0.7	4.0	9.4	10.1	-2.4
CCOC(=O)c1c2ccc(OCC(=O)N/N=C/c3ccc(C)cc3)cc2n2ccccc12	3.0	72.2*	1.8	5.6	2.5	4.7	-1.8
Cc1ccc2oc(-c3ccc(C)c(NC(=O)Cc4cccs4)c3)nc2c1	4.2	51.9*	-0.7	-4.4	-1.0	2.4	-0.4
COc1ccc(C(CNC(=O)c2ccc(S(=O)(=O)Nc3cccc(C)c3C)cc2)N2CCOCC2)cc1 (stereo unspecified)	-57.5	94.7*	-8.4	-4.8	-1.3	2.5	5.6
O=C(Nc1ccc(S(=O)(=O)N2CCOCC2)cc1)c1ccc([N+](=O)[O-])cc1Cl	-29.6	-1.3	0.7	-11.4	0.0	.	.
CCN1CCN(C(=O)CN(CC)S(=O)(=O)c2ccc3ccccc3c2)CC1	-0.1	1.9	-1.1	-2.2	-0.3	.	.
C[C@@H]1CN([C@H](C)CO)C(=O)CCCn2cc(nn2)CO[C@H]1CN(C)S(=O)(=O)c1ccccc1F	4.1	8.6	-1.7	.	0.1	.	.
CN(C(=O)c1cccc(NC(=O)Cc2cccc([N+](=O)[O-])c2)c1)C1CCCC1	-18.1	-1.2	-0.1	3.9	1.1	.	.
O=C(O)C1=CCC=CC1C(=O)O (stereo unspecified)	69.3*	98.7*	12.5	.	19.6	17.0	3.7
Cc1ccc(Cn2c(/C=C/c3ccco3)nc3ccccc32)cc1	-3.2	75.7*	7.9	6.1	-0.2	3.1	1.7
COCCn1c(-c2ccc(-c3ccc([N+](=O)[O-])cc3Br)o2)nc2c1c(=O)[nH]c(=O)n2CC(C)C	-7.9	69.8*	3.9	-7.4	-0.5	-0.5	-1.2
COc1ccc2c(CC(=O)OCC(=O)Nc3cccc(C)c3)coc2c1	3.4	50.3*	1.9	4.7	-0.4	10.7	5.0
CCCNC(=O)c1ccc2c(=O)n(Cc3ccco3)c(=S)[nH]c2c1	5.2	1.1	-0.1	-3.5	0.9	.	.
Cc1c(P(=O)(c2ccccc2)c2ccccc2)c2ccccc2n1C	0.1	17.8	0.6	.	-0.8	.	.
Cc1ccc(C)c(N2CCN(C(=O)Cn3c(=O)oc4cc(S(=O)(=O)N5CCCC5)ccc43)CC2)c1	2.0	-6.1	1.1	1.2	0.1	.	.
Cc1ccc2oc(-c3ccc(C)c(NC(=S)NC(=O)c4cccs4)c3)nc2c1	1.6	51.1*	-0.5	-1.7	1.6	0.2	-2.5
COc1cc(C#Cc2c(C=O)n(C)c3ccccc23)cc(OC)c1	-6.8	-2.2	-0.2	-11.4	-4.4	.	.
CC(C)(C)c1ccc(OCC(=O)Nc2ccc(-c3nc4cccnc4o3)cc2)cc1	3.1	55.0*	6.3	18.0	0.1	0.4	2.5
O=C(Nc1ccccc1N1CCCC1)c1cccc(-c2cc3ccccc3oc2=O)c1	-2.4	2.7	3.0	-2.1	8.1	.	.
COc1cc(OC)cc(C(=O)OCC(=O)Nc2nnc(-c3ccccc3)o2)c1	2.8	0.2	-0.1	-11.1	4.2	.	.
